Series [1] concerns HBV DNA replication in HepAD38 cells. The series is described as follows: In vitro anti-HBV assay in HepAD38 cells. The format is cell-based, Hepatitis B virus (HBV). Conditions: reduction of HBV DNA by 50% in HepAD38 cells, qPCR, 4 days incubation (Table 2). In outline:
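HepAD38 cells were plated overnight, then exposed to serially diluted test compound without tetracycline for 4 days. Cytoplasmic HBV core DNA was extracted and quantified by real-time PCR. EC50 is relative to mock-treated controls, calculated by the Reed & Muench method.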
For orientation: Quantitative PCR measures a nucleic acid by following its amplification.

A short description of series [2]: Cytotoxicity on HepAD38 cells by cytopathic effect. Conditions: human, HepAD38 cells, CC50, reduction of viability of HepAD38 cells by 50%, CPE method (Table 2). The format is cell-based, Human. In outline:
(§1)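 HepAD38 cells (tetracycline-inducible HBV) were maintained in DMEM with 10% FBS, 1 µg/mL tetracycline and 400 µg/mL G-418. Cells were plated overnight, then given serial dilutions of test compound without tetracycline. Cytotoxicity was read by the cytopathic effect method. CC50 is the concentration cutting viability by 50%, calculated by the Reed & Muench method.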
In general terms: Protection from cytopathic effect is a common read-out in antiviral testing.

The next series deals with HBV core protein (HBC) (Hepatitis B virus genotype D subtype ayw, UniProt P03146). The series is described as follows: HBC degradation in HepAD38 cells by Western blot. The settings on record: for HBC degradation activity (Western blot): tet-, maximum non-toxic concentration, 72 h. The series is classed as cell-based. (In western blotting, separated proteins are transferred to a membrane and probed.)

The test system of the next series is HepAD38 cells. The experiment in a line: Cytotoxicity on HepAD38 cells by cytopathic effect. The series is classed as cell-based, Human. The gist of the method:
as §1

Series [3] deals with 11 CpAMs-resistant mutant HBC (P25A, P25G, D29L, D29W, T33N, I105F, I105W, I105Y, T109A, V124W, V124F). The series is described as follows: Degradation of CpAMs-resistant mutant HBC in transfected HepG2 cells. The series is classed as cell-based, Hepatitis B virus (HBV). The settings on record: 18 h, HyT-S7 6, NVR 3-778 3, 3TC 1 μmol/L. The gist of the method: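 HepG2 cells at about 80% confluence were transfected with 0.25 µg plasmid. The pCMV-HBC-derived plasmids carried P25A, P25G, D29A/D29L, D29W, T33N, I105F, I105W, I105Y or T109A; pHBV1.3-derived plasmids carried V124F/V124W. At 6 h post-transfection, medium was replaced with fresh medium or test compound (6 µmol/L) or comparators (1–3 µmol/L) for 18 h. Intracellular core protein was detected by Western blot against a GAPDH/β-actin loading control, with chemiluminescence read-out.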

Where [4] appears, read: Hepatitis B virus, HePAD38, 96 h.

pEC50: −log10 of the molar value.

As usually defined, the pEC50 is the negative decadic logarithm of the EC50, by convention in mol/L. By CC50 is commonly meant the concentration that lowers cell viability or growth by half. A low value points to harm at low concentration. In turn, `CC(C)Cc1ccc([C@H](C)C(=O)NCCOCC(=O)NC2CCN(S(=O)(=O)c3cc(C(=O)Nc4cc(F)c(F)c(F)c4)ccc3F)CC2)cc1` [HyT-S13, (S)-4-Fluoro-3-((4-(2-(2-(2-(4-isobutylphenyl)propanamido)ethoxy)acetamido)piperidin-1-yl)sulfonyl)-N-(3,4,5-trifluorophenyl)benzamide] showed a pEC50 in series [1] (setting [4]) of 6.23. Further, in series [2], the CC50 came to 11.6 µM. Further, the “HBC degradation activity (Western blot)” value at HBV core protein (HBC) was “still retains some degradation activity”.
With `CC(C)[C@@H]1CC[C@@H](C)C[C@H]1OCC(=O)NCCOCC(=O)NC1CCN(S(=O)(=O)c2cc(C(=O)Nc3cc(F)c(F)c(F)c3)ccc2F)CC1` [HyT-S14, 4-Fluoro-3-((4-(2-(2-(2-(((1R,2S,5R)-2-isopropyl-5-methylcyclohexyl)oxy)acetamido)ethoxy)acetamido)piperidin-1-yl)sulfonyl)-N-(3,4,5-trifluorophenyl)benzamide], the pEC50 in series [1] (setting [4]) is 6.54. The compound further displayed a CC50 in series [2] of 11.6 µM. Further, the “HBC degradation activity (Western blot)” value on HBV core protein (HBC) was “still retains some degradation activity”.
The corresponding values for `O=C(CC1c2ccccc2-c2ccccc21)NCCOCC(=O)NC1CCN(S(=O)(=O)c2cc(C(=O)Nc3cc(F)c(F)c(F)c3)ccc2F)CC1` [HyT-S11, 3-((4-(2-(2-(2-(9H-Fluoren-9-yl)acetamido)ethoxy)acetamido)piperidin-1-yl)sulfonyl)-4-fluoro-N-(3,4,5-trifluorophenyl)benzamide] are 6.68, 34.6 µM and “still retains some degradation activity”.
In series [1], “N^1-(Bicyclo[2.2.1]hept-2-en-1-ylmethyl)-N^6-(1-((2-fluoro-5-((3,4,5-trifluorophenyl)carbamoyl)phenyl)sulfonyl)piperidin-4-yl)adipamide [HyT-S12]” showed a pEC50 of 6.66. This compound had a CC50 in the series with HepAD38 cells (reduction of viability of HepAD38 cells by 50%, CPE method (Table 2)) of 28.8 µM.
Regarding `NCCOCC(=O)NC1CCN(S(=O)(=O)c2cc(C(=O)Nc3cc(F)c(F)c(F)c3)ccc2F)CC1` [SP-O-7, 3-((4-(2-(2-Aminoethoxy)acetamido)piperidin-1-yl)sulfonyl)-4-fluoro-N-(3,4,5-trifluorophenyl)benzamide], on HBV core protein (HBC) (20 μmol/L, 24 h), the “HBC degradation (Western blot)” value was “unable to induce degradation of HBC”.
Compound `O=C(COCCNC(=O)C(c1ccccc1)c1ccccc1)NC1CCN(S(=O)(=O)c2cc(C(=O)Nc3cc(F)c(F)c(F)c3)ccc2F)CC1` [HyT-S10, 3-((4-(2-(2-(2,2-Diphenylacetamido)ethoxy)acetamido)piperidin-1-yl)sulfonyl)-4-fluoro-N-(3,4,5-trifluorophenyl)benzamide] gave a pEC50 in series [1] (setting [4]) of 6.59. In series [2], this compound yielded a CC50 of 20 µM. The “HBC degradation activity (Western blot)” value at HBV core protein (HBC) was “still retains some degradation activity”.
Turning to `Nc1ccn([C@@H]2CS[C@H](CO)O2)c(=O)n1` [3TC, lamivudine], in series [3], the “degradation of 11 mutant types of HBC” value was “neither NVR 3-778 nor 3TC showed any degradation effect”.
`CC(C)(C)OC(=O)/N=C(\NCCC[C@H](NC(=O)OC(C)(C)C)C(=O)NCCOCC(=O)NC1CCN(S(=O)(=O)c2cc(C(=O)Nc3cc(F)c(F)c(F)c3)ccc2F)CC1)NC(=O)OC(C)(C)C` [HyT-S15, 2-Methylpropan-2-yl {[(6E,11S)-18-({1-[(2-fluoro-5-{[(3,4,5-trifluorophenyl)amino]carbonyl}phenyl)dioxo-λ6-sulfanyl]hexahydropyridin-4-yl}amino)-2,2-dimethyl-11-({[(2-methylprop-2-yl)oxy]carbonyl}amino)-4,12,18-trioxo-3,16-dioxa-5,7,13-triazaoctadecan-6-ylidene]amino}methanoate] had a pEC50 in series [1] (setting [4]) of 6.35. The compound also came in with a CC50 in series [2] of 60 µM. Moreover, in the series with HepAD38 cells (HepAD38 cells, concentration used in the degradation test), the “maximum non-toxic concentration by CPE method” value amounted to 20 µmol/L. Besides, the “HBC degradation activity (Western blot)” value on HBV core protein (HBC) is listed as “still retains some degradation activity”.

Values taken from PMC12138108 (Acta Pharmaceutica Sinica. B, 2025).
